SENP6 block = inhibitors of human SENP6 protease. Q9GZR1. Recombinant SENP6 catalytic domain, aminoluciferin luminescence. inhibition, % at 10 µM. 330,000 tested, 1.8% active. AID 2599;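 active = inhibition above about 50% at the single tested dose, limit read from the data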
SENP1 FRET inh = blocks the human SENP1 SUMO protease catalytic domain. AID 624204. inhibition, % at 10 µM. Q9P0U3. recombinant SENP1 catalytic domain, CyPet-SUMO1-YPet FRET cleavage. 360,000 tested, 0.21% active;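 active = inhibition at least 30% at 10 µM, raw YFP signal under a set limit, fluorescence ratio 0.5 to 1.5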
Target sequence (Q9P0U3 419-644 limits assumed): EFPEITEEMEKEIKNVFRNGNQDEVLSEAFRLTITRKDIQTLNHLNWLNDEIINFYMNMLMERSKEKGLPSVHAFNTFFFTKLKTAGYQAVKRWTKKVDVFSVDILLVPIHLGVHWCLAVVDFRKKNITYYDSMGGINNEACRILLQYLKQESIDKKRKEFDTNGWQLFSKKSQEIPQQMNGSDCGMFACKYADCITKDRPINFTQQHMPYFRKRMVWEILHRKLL
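Compound: 10 µM single point, 0.5% DMSO; Test system: hSENP1 catalytic domain, recombinant; Timing: 50 min reaction at room temperature; Technique: FRET, CFP and YFP emission; Control set: no-enzyme wells low, DMSO-plus-enzyme wells high control.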
SENP7 block = blocks the human protease SENP7 | recombinant SENP7, Z-RLRGG-aminoluciferin luminescence, 40 min | inhibition, % at 5 µM | 330,000 tested, 1.5% active;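 active = inhibition above about 50% at the single test dose, limit read from the data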
SENP8 block-1 = blocks the human protease SENP8 | purified SENP8, Z-RLRGG-aminoluciferin cleavage, luminescence | AID 2540 | Q96LD8 | inhibition, % at 10 µM | 330,000 tested, 1.2% active; in the data active = inhibition above about 50%
SENP8 block-2 = inhibitors of human SENP8 protease; Q96LD8; recombinant SENP8, Nedd8 substrate fluorescence; inhibition, % at 20 µM; 360,000 tested, 0.64% active; AID 602440; in the data active = inhibition mostly above about 40%, no sharp cut-off; inactive = mostly below about 27%
SENP8 confirm = confirmation of human SENP8 protease inhibitors; Recombinant SENP8, Z-RLRGG-aminoluciferin luminescence, 60 min; shares compounds with SENP7 block; 6,200 tested, 40% active; inhibition, % at 12.5 µM;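 active = mean inhibition across replicates above about 50%, limit read from the data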
SENP6 confirm = confirmation of human SENP6 protease inhibitors; shares compounds with SENP7 block; recombinant SENP6, Z-RLRGG-aminoluciferin luminescence; inhibition, % at 12.5 µM; 6,200 tested, 58% active; AID 488915
SENP7 conf = human SENP7 inhibition, confirmed; AID 488917; shares compounds with SENP7 block; recombinant SENP7, Z-RLRGG-aminoluciferin luminescence, 40 min; 6,200 tested, 69% active; inhibition, % at 12.5 µM
Casp3 select = selectivity test for SENP inhibitors: human caspase-3 inhibition | shares compounds with SENP7 block | purified caspase-3, Z-DEVD-aminoluciferin luminescence, 60 min | inhibition, % at 12.5 µM | 6,200 tested, 60% active | AID 488918;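 active = mean inhibition above about 50%, limit read from the data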
Target sequence (P42574 28-227 limits assumed): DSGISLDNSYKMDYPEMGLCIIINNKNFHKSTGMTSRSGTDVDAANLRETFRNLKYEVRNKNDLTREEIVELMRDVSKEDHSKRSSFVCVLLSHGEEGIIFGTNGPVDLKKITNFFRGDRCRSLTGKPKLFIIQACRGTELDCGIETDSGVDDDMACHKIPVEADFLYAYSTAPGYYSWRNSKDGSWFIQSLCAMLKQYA
Luc interf = interferes with luciferase luminescence in SENP counter-screen. shares compounds with SENP7 block. Pre-incubated SENP8/Z-RLRGG-aminoluciferin, luciferase luminescence interference. inhibition, % at 12.5 µM. 6,200 tested, 39% active. AID 488919;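 active = mean inhibition above about 50% when retested at one dose, limit read from the data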
Numbers stand for hits. Only some compounds are listed: those with a hit (about 2.5% of all), similar ones and a draw of the others.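 The calls were made as follows, unless noted: active = mean inhibition above about 50% in the one-dose retest (limit read from the data); inactive = the rest.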

For O=C(Nc1ccc2c(c1)Cc1cc([N+](=O)[O-])ccc1-2)C(F)(F)F the results were SENP1 FRET inh inactive and SENP8 block-2 inactive.
Screening C/C(=N/NC(=O)c1cc2ccccc2cc1O)C1C(=O)c2ccccc2C1=O returned SENP6 block 94, SENP1 FRET inh inactive, SENP7 block 63, SENP8 block-1 96, SENP8 block-2 inactive, SENP8 confirm 95, SENP6 confirm 99, SENP7 conf 97, Casp3 select 81 and Luc interf inactive.
Screening CC(C)NC(=O)N(C)C[C@H]1Oc2cc(C#Cc3ccc(F)cc3)ccc2S(=O)(=O)N([C@H](C)CO)C[C@H]1C returned SENP1 FRET inh inactive and SENP8 block-2 inactive.
`CCc1cc[n+](C2=C([O-])c3ccccc3C(=O)/C2=N\S(=O)(=O)c2cccs2)cc1` gave SENP6 block 84, SENP1 FRET inh inactive, SENP7 block inactive, SENP8 block-1 53, SENP8 block-2 90, SENP8 confirm inactive, SENP6 confirm 80, SENP7 conf inactive, Casp3 select inactive and Luc interf inactive.
For Cc1cccc(Nc2nc3ccccc3s2)c1C the results were SENP6 block 69, SENP1 FRET inh inactive, SENP7 block 83, SENP8 block-1 65, SENP8 block-2 inactive, SENP8 confirm inactive, SENP6 confirm 74, SENP7 conf 94, Casp3 select 59 and Luc interf inactive.
CCCCCc1ccc(-c2ccc(OC)cc2)nc1 was read as SENP6 block 52, SENP1 FRET inh inactive, SENP7 block inactive, SENP8 block-1 inactive, SENP8 block-2 inactive, SENP8 confirm inactive, SENP6 confirm inactive, SENP7 conf 64, Casp3 select inactive and Luc interf inactive.
For CC1(C)CC(=O)c2c(O)cc(OCC(=O)NCCc3ccc(S(N)(=O)=O)cc3)cc2O1 the results were SENP6 block inactive, SENP1 FRET inh inactive, SENP7 block inactive, SENP8 block-1 inactive and SENP8 block-2 inactive.
CSc1ccc(/C=N/NC(=O)c2cccc(O)c2)cc1 was read as SENP6 block 91, SENP1 FRET inh inactive, SENP7 block 90, SENP8 block-1 75, SENP8 block-2 inactive, SENP8 confirm inactive, SENP6 confirm 81, SENP7 conf 96, Casp3 select 86 and Luc interf 83.
Clc1ccc(/C=N/NC2=Nc3cccc4cccc2c34)cc1 was read as SENP6 block inactive, SENP1 FRET inh inactive, SENP7 block inactive, SENP8 block-1 inactive and SENP8 block-2 inactive.
For O=C(Cn1ncc2c([nH]c3ccccc32)c1=O)N1CCc2ccccc2C1 the results were SENP6 block inactive, SENP1 FRET inh inactive, SENP7 block inactive, SENP8 block-1 inactive and SENP8 block-2 inactive.
For N/C(=N\OC(=O)CCC1CCCC1)c1ccccc1 the results were SENP6 block 68.9, SENP1 FRET inh inactive, SENP7 block inactive, SENP8 block-1 inactive, SENP8 block-2 inactive, SENP8 confirm 71.6, SENP6 confirm 70.9, SENP7 conf 88.8, Casp3 select 82.7 and Luc interf 53.1.
O=C(NCc1cccs1)c1csc(COCCO)n1 was read as SENP1 FRET inh inactive and SENP8 block-2 inactive.
Cc1ccc(OCC(=O)NCc2cccs2)cc1 was read as SENP6 block inactive, SENP1 FRET inh inactive, SENP7 block inactive, SENP8 block-1 inactive and SENP8 block-2 inactive.

Screening results as filed in PubChem.
